Source: ChEMBL document CHEMBL2384936, “Synthesis and evaluation of antimicrobial activity of hydrazones derived from 3-oxido-1H-imidazole-4-carbohydrazides” (Eur J Med Chem, 2013)
In brackets after ≈: the same amount, converted by molar mass. Activity calls are given as the source filed them. The calls are words filed in the database; no cut-off is given here.

What was measured:
Format in all cases: functional
Staphylococcus aureus [1] = experiment: Bactericidal activity against Staphylococcus aureus isolate C8 derived from naso-pharynx after 18 hrs by broth microdilution method; conditions: isolate C8, 18 h
Procedure, shortened: (§1)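 Broth microdilution, then contents of wells without visible growth plated onto Mueller–Hinton agar and incubated 35 °C for 18 h. Triplicates, per CLSI.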

Staphylococcus aureus [2] = experiment: Antibacterial activity against Staphylococcus aureus isolate D17 derived from bone assessed as growth inhibition after 18 hrs by broth microdilution method; conditions: isolate D17, 18 h
Procedure, shortened: (§2)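 Frozen stocks (-80 °C, tryptic soy broth with 15% glycerol); S. aureus subcultured on blood agar and identified by catalase, coagulase and clumping factor. Inoculum at 0.5 McFarland. MIC = lowest concentration preventing growth; triplicates, per CLSI.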

Staphylococcus aureus [3] = experiment: Bactericidal activity against Staphylococcus aureus isolate C19 derived from naso-pharynx after 18 hrs by broth microdilution method; conditions: isolate C19, 18 h; procedure, shortened: as §1
[4] = test system: Staphylococcus epidermidis; experiment: Bactericidal activity against Staphylococcus epidermidis ATCC 12228 after 18 hrs by broth microdilution method; conditions: ATCC 12228, 18 h; procedure, shortened: as §1
Escherichia coli [5] = experiment: Bactericidal activity against Escherichia coli NCTC 8192 after 18 hrs by broth microdilution method; procedure, shortened: as §1
Staphylococcus aureus [6] = experiment: Antibacterial activity against Staphylococcus aureus isolate F7 derived from ulcer and furuncle assessed as growth inhibition after 18 hrs by broth microdilution method; conditions: isolate F7, 18 h; procedure, shortened: as §2
Staphylococcus aureus [7] = experiment: Antibacterial activity against Staphylococcus aureus isolate D20 derived from bone assessed as growth inhibition after 18 hrs by broth microdilution method; conditions: isolate D20, 18 h; procedure, shortened: as §2
Staphylococcus aureus [8] = experiment: Antibacterial activity against Staphylococcus aureus isolate C7 derived from naso-pharynx assessed as growth inhibition after 18 hrs by broth microdilution method; conditions: isolate C7, 18 h; procedure, shortened: as §2
Staphylococcus aureus [9] = experiment: Bactericidal activity against Staphylococcus aureus isolate C7 derived from naso-pharynx after 18 hrs by broth microdilution method; conditions: isolate C7, 18 h; procedure, shortened: as §1
Staphylococcus aureus [10] = experiment: Antibacterial activity against Staphylococcus aureus isolate F12 derived from ulcer and furuncle assessed as growth inhibition after 18 hrs by broth microdilution method; conditions: isolate F12, 18 h; procedure, shortened: as §2
Staphylococcus aureus [11] = experiment: Antibacterial activity against Staphylococcus aureus isolate D12 derived from ulcer and furuncle assessed as growth inhibition after 18 hrs by broth microdilution method; conditions: isolate D12, 18 h; procedure, shortened: as §2
Staphylococcus aureus [12] = experiment: Bactericidal activity against Staphylococcus aureus isolate F1 derived from ulcer and furuncle after 18 hrs by broth microdilution method; conditions: isolate F1, 18 h; procedure, shortened: as §1
[13] = test system: Staphylococcus epidermidis; experiment: Antibacterial activity against Staphylococcus epidermidis ATCC 12228 assessed as growth inhibition after 18 hrs by broth microdilution method; conditions: ATCC 12228, 18 h; procedure, shortened: as §2
Staphylococcus aureus [14] = experiment: Bactericidal activity against Staphylococcus aureus isolate C4 derived from naso-pharynx after 18 hrs by broth microdilution method; conditions: isolate C4, 18 h; procedure, shortened: as §1
Staphylococcus aureus [15] = experiment: Bactericidal activity against Staphylococcus aureus isolate F7 derived from ulcer and furuncle after 18 hrs by broth microdilution method; conditions: isolate F7, 18 h; procedure, shortened: as §1
Staphylococcus aureus [16] = experiment: Antibacterial activity against Staphylococcus aureus isolate F1 derived from ulcer and furuncle assessed as growth inhibition after 18 hrs by broth microdilution method; conditions: isolate F1, 18 h; procedure, shortened: as §2
Staphylococcus aureus [17] = experiment: Antibacterial activity against Staphylococcus aureus ATCC 6538 assessed as growth inhibition after 18 hrs by broth microdilution method; conditions: ATCC 6538, 18 h
Procedure, shortened: (§3)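 Broth microdilution in Mueller–Hinton broth with 1–600 µg/mL compound added from DMSO stocks. Inoculum adjusted to 0.5 McFarland. Strains stored at -80 °C and subcultured on blood agar before use. Incubation 37 °C for 18 h with OD600 read. MIC taken as the lowest concentration preventing growth, run in triplicate following CLSI. Vancomycin and oxacillin served as controls.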

Staphylococcus aureus [18] = experiment: Antibacterial activity against Staphylococcus aureus isolate D14 derived from bone assessed as growth inhibition after 18 hrs by broth microdilution method; conditions: isolate D14, 18 h; procedure, shortened: as §2
Staphylococcus aureus [19] = experiment: Bactericidal activity against Staphylococcus aureus isolate D17 derived from bone after 18 hrs by broth microdilution method; conditions: isolate D17, 18 h; procedure, shortened: as §1
Staphylococcus aureus [20] = experiment: Bactericidal activity against Staphylococcus aureus ATCC 6538 after 18 hrs by broth microdilution method; conditions: ATCC 6538, 18 h; procedure, shortened: as §1
Staphylococcus aureus [21] = experiment: Antibacterial activity against Staphylococcus aureus ATCC 29213 assessed as growth inhibition after 18 hrs by broth microdilution method; conditions: ATCC 29213, 18 h; procedure, shortened: as §3
Staphylococcus aureus [22] = experiment: Bactericidal activity against Staphylococcus aureus isolate D12 derived from ulcer and furuncle after 18 hrs by broth microdilution method; conditions: isolate D12, 18 h; procedure, shortened: as §1
Staphylococcus aureus [23] = experiment: Bactericidal activity against Staphylococcus aureus isolate F12 derived from ulcer and furuncle after 18 hrs by broth microdilution method; conditions: isolate F12, 18 h; procedure, shortened: as §1
Staphylococcus aureus [24] = experiment: Antibacterial activity against Staphylococcus aureus isolate D15 derived from bone assessed as growth inhibition after 18 hrs by broth microdilution method; conditions: isolate D15, 18 h; procedure, shortened: as §2
Staphylococcus aureus [25] = experiment: Bactericidal activity against Staphylococcus aureus isolate D15 derived from bone after 18 hrs by broth microdilution method; conditions: isolate D15, 18 h; procedure, shortened: as §1
Staphylococcus aureus [26] = experiment: Antibacterial activity against Staphylococcus aureus isolate C19 derived from naso-pharynx assessed as growth inhibition after 18 hrs by broth microdilution method; conditions: isolate C19, 18 h; procedure, shortened: as §2
Staphylococcus aureus [27] = experiment: Antibacterial activity against Staphylococcus aureus isolate C8 derived from naso-pharynx assessed as growth inhibition after 18 hrs by broth microdilution method; conditions: isolate C8, 18 h; procedure, shortened: as §2
Escherichia coli [28] = experiment: Antibacterial activity against Escherichia coli NCTC 8192 assessed as growth inhibition after 18 hrs by broth microdilution method; procedure, shortened: as §2
Staphylococcus aureus [29] = experiment: Bactericidal activity against Staphylococcus aureus isolate D14 derived from bone after 18 hrs by broth microdilution method; conditions: isolate D14, 18 h; procedure, shortened: as §1
Staphylococcus aureus [30] = experiment: Antibacterial activity against Staphylococcus aureus isolate C4 derived from naso-pharynx assessed as growth inhibition after 18 hrs by broth microdilution method; conditions: isolate C4, 18 h; procedure, shortened: as §2
Staphylococcus aureus [31] = experiment: Bactericidal activity against Staphylococcus aureus isolate D20 derived from bone after 18 hrs by broth microdilution method; conditions: isolate D20, 18 h; procedure, shortened: as §1
Staphylococcus aureus [32] = experiment: Bactericidal activity against Staphylococcus aureus ATCC 29213 after 18 hrs by broth microdilution method; conditions: ATCC 29213, 18 h; procedure, shortened: as §1

| SMILES | MBC (Staphylococcus aureus [1]) [µg/mL] | MIC (Staphylococcus aureus [2]) [µg/mL] | MBC (Staphylococcus aureus [3]) [µg/mL] | MBC [4] [µg/mL] | MBC (Escherichia coli [5]) | MIC (Staphylococcus aureus [6]) [µg/mL] | MIC (Staphylococcus aureus [7]) [µg/mL] | MIC (Staphylococcus aureus [8]) [µg/mL] | MBC (Staphylococcus aureus [9]) [µg/mL] | MIC (Staphylococcus aureus [10]) [µg/mL] | MIC (Staphylococcus aureus [11]) [µg/mL] | MBC (Staphylococcus aureus [12]) [µg/mL] | MIC [13] [µg/mL] | MBC (Staphylococcus aureus [14]) [µg/mL] | MBC (Staphylococcus aureus [15]) [µg/mL] | MIC (Staphylococcus aureus [16]) [µg/mL] | MIC (Staphylococcus aureus [17]) [µg/mL] | MIC (Staphylococcus aureus [18]) [µg/mL] | MBC (Staphylococcus aureus [19]) [µg/mL] | MBC (Staphylococcus aureus [20]) [µg/mL] | other results |
| --- | --- | --- | --- | --- | --- | --- | --- | --- | --- | --- | --- | --- | --- | --- | --- | --- | --- | --- | --- | --- | --- |
| CN[C@H](CC(C)C)C(=O)N[C@H]1C(=O)N[C@@H](CC(N)=O)C(=O)N[C@H]2C(=O)N[C@H]3C(=O)N[C@H](C(=O)N[C@H](C(=O)O)c4cc(O)cc(O)c4-c4cc3ccc4O)[C@H](O)c3ccc(c(Cl)c3)Oc3cc2cc(c3O[C@@H]2O[C@H](CO)[C@@H](O)[C@H](O)[C@H]2O[C@H]2C[C@](C)(N)[C@H](O)[C@H](C)O2)Oc2ccc(cc2Cl)[C@H]1O [VANCOMYCIN] | 75 (≈ 51.8 µM) | 75 (≈ 51.8 µM) | 75 (≈ 51.8 µM) | 3 (≈ 2.07 µM) | inactive | 35 (≈ 24.2 µM) | 75 (≈ 51.8 µM) | 35 (≈ 24.2 µM) | 35 (≈ 24.2 µM) | 10 (≈ 6.9 µM) | 75 (≈ 51.8 µM) | 75 (≈ 51.8 µM) | 3 (≈ 2.07 µM) | 10 (≈ 6.9 µM) | 35 (≈ 24.2 µM) | 75 (≈ 51.8 µM) | 1.5 (≈ 1.04 µM) | 75 (≈ 51.8 µM) | 75 (≈ 51.8 µM) | 1.5 (≈ 1.04 µM) | MIC (Staphylococcus aureus [21]): 1.5 µg/mL (≈ 1.04 µM); MBC (Staphylococcus aureus [22]): 75 µg/mL (≈ 51.8 µM); MBC (Staphylococcus aureus [23]): 10 µg/mL (≈ 6.9 µM); MIC (Staphylococcus aureus [24]): 75 µg/mL (≈ 51.8 µM); MBC (Staphylococcus aureus [25]): 75 µg/mL (≈ 51.8 µM); MIC (Staphylococcus aureus [26]): 75 µg/mL (≈ 51.8 µM); MIC (Staphylococcus aureus [27]): 75 µg/mL (≈ 51.8 µM); MIC (Escherichia coli [28]): inactive; MBC (Staphylococcus aureus [29]): 75 µg/mL (≈ 51.8 µM); MIC (Staphylococcus aureus [30]): 10 µg/mL (≈ 6.9 µM); MBC (Staphylococcus aureus [31]): 75 µg/mL (≈ 51.8 µM); MBC (Staphylococcus aureus [32]): 3 µg/mL (≈ 2.07 µM) |
| Cc1onc(-c2ccccc2)c1C(=O)N[C@@H]1C(=O)N2[C@@H]1SC(C)(C)[C@@H]2C(=O)O [OXACILLIN] | 1.5 (≈ 3.74 µM) | 75 (≈ 187 µM) | 0.2 (≈ 0.498 µM) | 0.2 (≈ 0.498 µM) | inactive | 0.2 (≈ 0.498 µM) | 0.4 (≈ 0.996 µM) | 0.2 (≈ 0.498 µM) | 0.4 (≈ 0.996 µM) | 0.2 (≈ 0.498 µM) | 0.2 (≈ 0.498 µM) | 0.8 (≈ 1.99 µM) | 0.2 (≈ 0.498 µM) | 0.4 (≈ 0.996 µM) | 0.2 (≈ 0.498 µM) | 0.8 (≈ 1.99 µM) | 0.2 (≈ 0.498 µM) | 0.2 (≈ 0.498 µM) | 150 (≈ 374 µM) | 0.2 (≈ 0.498 µM) | MIC (Staphylococcus aureus [21]): 0.2 µg/mL (≈ 0.498 µM); MBC (Staphylococcus aureus [22]): 0.4 µg/mL (≈ 0.996 µM); MBC (Staphylococcus aureus [23]): 0.4 µg/mL (≈ 0.996 µM); MIC (Staphylococcus aureus [24]): 75 µg/mL (≈ 187 µM); MBC (Staphylococcus aureus [25]): 150 µg/mL (≈ 374 µM); MIC (Staphylococcus aureus [26]): 0.2 µg/mL (≈ 0.498 µM); MIC (Staphylococcus aureus [27]): 1.5 µg/mL (≈ 3.74 µM); MIC (Escherichia coli [28]): inactive; MBC (Staphylococcus aureus [29]): 0.2 µg/mL (≈ 0.498 µM); MIC (Staphylococcus aureus [30]): 0.4 µg/mL (≈ 0.996 µM); MBC (Staphylococcus aureus [31]): 0.4 µg/mL (≈ 0.996 µM); MBC (Staphylococcus aureus [32]): 0.2 µg/mL (≈ 0.498 µM) |
